# Compounds with a hit are over-represented: about 1.4% of the library has one in this group of screens.
# A3G deaminase = inhibitors of human APOBEC3G DNA deaminase | Q9HC16 | actives 0.28% (n = 330,000) | inhibition, % at 20 µM | recombinant A3G, ssDNA deamination FAM/TAMRA fluorescence;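 active means inhibition of at least 40% at 20 µM, with no more than 30% in the related APOBEC3A deaminase screen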;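 further: plate controls were DMSO wells with A3G for no effect and wells lacking A3G enzyme for full effect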
# APJ ag = agonists of human APJ apelin receptor; P35414; CHO-K1 APJ PathHunter beta-arrestin, luminescence; 0% DMSO wells, 100% apelin; activation, % at 20 µM; actives 0.11% (n = 330,000); AID 2520;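 active means activation more than six SD over the plate average, tested at 20 µM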;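 further: 0% = DMSO alone and 100% = apelin-13 at 10 nM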
# Target sequence (P35414 whole entry, looked up): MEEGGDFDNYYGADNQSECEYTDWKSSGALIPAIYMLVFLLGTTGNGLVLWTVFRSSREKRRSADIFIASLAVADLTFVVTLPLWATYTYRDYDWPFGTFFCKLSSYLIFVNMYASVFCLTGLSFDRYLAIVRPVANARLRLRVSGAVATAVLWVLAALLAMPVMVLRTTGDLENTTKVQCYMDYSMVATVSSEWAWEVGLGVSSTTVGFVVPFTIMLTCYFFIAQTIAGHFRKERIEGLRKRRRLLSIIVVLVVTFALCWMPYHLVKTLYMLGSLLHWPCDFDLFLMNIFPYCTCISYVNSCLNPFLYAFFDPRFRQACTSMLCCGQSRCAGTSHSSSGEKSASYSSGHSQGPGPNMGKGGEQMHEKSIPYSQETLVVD
#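 Material: engineered CHO-K1 APJ arrestin reporter cells; amount: 1000 CHO-K1 reporter cells seeded per well; incubation: compound stimulation 90 min at 25 °C, detection 60 min; signal: luminescent beta-gal fragment complementation, chemiluminescent substrate; read-out basis: APJ agonist activity; controls: DMSO-only wells as negative, 10 nM Apelin-13 as positive control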
# APOBEC3A inh = inhibitors of human APOBEC3A DNA deaminase | inhibition, % at 20 µM | recombinant A3A, FAM/TAMRA ssDNA deamination fluorescence | P31941 | actives 0.41% (n = 330,000) | AID 493011;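 active means at least 40% inhibition at 20 µM here, with at most 30% in a related deaminase screen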;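 further: plate controls were A3A with DMSO for no effect and wells lacking A3A enzyme for full effect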
# Target sequence (P31941 whole entry, looked up): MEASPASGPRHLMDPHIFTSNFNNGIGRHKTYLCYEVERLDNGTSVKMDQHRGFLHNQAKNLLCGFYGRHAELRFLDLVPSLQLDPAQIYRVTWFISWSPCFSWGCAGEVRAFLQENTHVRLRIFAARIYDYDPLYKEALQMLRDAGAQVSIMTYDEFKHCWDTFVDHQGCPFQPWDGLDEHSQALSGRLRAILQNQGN
# CCR6 antag = blocks CCL20-driven beta-arrestin recruitment at human CCR6; P51684; CHO-K1 CCR6 PathHunter beta-arrestin, luminescence, CCL20-stimulated; inhibition, % at 20 µM; actives 0.49% (n = 340,000); AID 493098;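 active means compounds whose inhibition of the agonist-driven luminescence signal at 20 µM reaches about 50%, limit read from the data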;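 further: cells stimulated with CCL20 at 14 nM final; plate controls were DMSO with CCL20 for no effect and DMSO without agonist for full effect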
# APJ antag = antagonists of human APJ apelin receptor; CHO-K1 APJ beta-arrestin complementation, luminescence; inhibition, % at 20 µM; AID 2521; P35414; actives 0.32% (n = 330,000);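 active means inhibition above about 40% at 20 µM, limit read from the data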;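 further: cells challenged with 10 nM apelin-13 agonist together with compound; plate controls were apelin-13 plus DMSO wells for no effect and DMSO wells lacking apelin-13 for full effect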
# CXCR6 block = inhibitors of human CXCR6 receptor | O00574 | CHO-K1 PathHunter CXCR6 beta-arrestin, luminescence | inhibition, % at 20 µM | actives 0.36% (n = 360,000); in the data active means inhibition above about 34%, passing the limit was not always enough;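 further: antagonist mode with CXCL16 agonist at 10 nM final; 0% = 10 nM CXCL16 with DMSO and 100% = unstimulated wells without agonist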
# APOBEC3A confirm = APOBEC3A (human) deaminase inhibition, confirmed; shares compounds with APOBEC3A inh; recombinant A3A, ssDNA deaminase UDG fluorescence assay; inhibition, % at 20 µM; actives 63% (n = 1,400); AID 493151;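 active means inhibition reaching a set limit, 80% of the first screen's cutoff, at 20 µM in any replicate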;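 further: plate controls were DMSO wells with A3A for no effect and wells lacking A3A enzyme for full effect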
# UDG ctr A3A = counter-screen for APOBEC3A inhibitors: UDG | UDG counterscreen, FAM/TAMRA uracil oligo fluorescence | inhibition, % at 20 µM | shares compounds with APOBEC3A inh | 1,000 tested, under 10 active; call rule not given here
# * marks the source's active call; other numbers are inactive results; · = no result shown.
SMILES,A3G deaminase,APJ ag,APOBEC3A inh,CCR6 antag,APJ antag,CXCR6 block,APOBEC3A confirm,UDG ctr A3A
Cc1cc(=O)[nH]c(N=N/C(=N/Nc2ccccc2C)c2ccccc2)n1,5,-7,3,21,12,3,·,·
Cc1cccc(C)c1OCC(=O)NCc1nnc(SCC(=O)NC2CCCCC2C)n1C (stereo unspecified),10,-4,53*,5,12,-1,60*,3
COc1ccc(N=C2NC(=O)/C(=C\c3ccco3)S2)cc1,26,-2,64*,9,15,7,36*,-2
CCCCCCCn1ccc(=N)cc1,19,0,74*,-14,-2,-15,74*,-1
O=C(Nc1cccc(-n2cnnn2)c1)C1CCCN(Cc2cccc(C(F)(F)F)c2)C1 (stereo unspecified),-2,3,-5,39,4,-5,·,·
CCN1C(=NCCc2ccccn2)N[C@@H](c2cccc(C(F)(F)F)c2)C(C(=O)OC)=C1C,7,-5,32,9,20,2,·,·
C=CCNC(=O)Cn1nc(-c2ccccc2)ccc1=O,8,-1,61*,-14,-6,-5,2,·
Cc1cc(C(=O)NC(C)CCC(C)C)c2ccccc2n1 (stereo unspecified),3,-2,46*,11,-14,2,1,·
O=C(N=C1SC2CS(=O)(=O)CC2N1c1cccc(Cl)c1Cl)C1CCCO1 (stereo unspecified),-6,2,-3,1,-1,1,·,·
O=C(C[C@H]1C/C=C\CCCC(=O)OC[C@H]2CCCN2C1=O)NCCO,-4,-7,4,-7,-3,-6,·,·
C[n+]1ccccc1/C=C/c1cc(Br)ccc1O,15,-3,50*,6,-9,1,26*,-3
Cc1cccc(N2CCN(C(=O)Cn3nc(C)n4cccc4c3=O)CC2C)c1 (stereo unspecified),-10,-2,-1,-4,1,-2,·,·
CC(=O)Nc1cc(-c2ccccc2)ccc1O,16,-1,47*,-1,-3,-6,60*,-3
Cc1cccc(S(=O)(=O)NNC(=O)Cc2cccn2C)c1,-8,-3,58*,-8,-8,-7,-2,2
CN(C)c1ccc(C(=O)c2ccccc2)cc1,-5,-4,0,5,-14,2,·,·
Cc1ccc(NC(=O)CC2C(=O)NCCN2C(=O)c2ccc(F)cc2)cc1 (stereo unspecified),0,-6,2,-3,0,-3,·,·
O=C(O)c1ccc(-n2cccc2/C=C2/SC(=O)N(CC(=O)N3CCCC3)C2=O)cc1,85,-4,96,9,23,-6,·,·
O=C(OCc1cnc(Cl)s1)c1ccccc1Cl,-5,0,-3,3,4,-17,·,·
Cc1ccc(C)c(CN2CCSCC2)c1,-3,-2,-2,-6,-5,-3,·,·
ClCCn1cnc2c(SCc3ccccc3)ncnc21,·,·,·,16,·,3,·,·
O=C(Cn1sc2ccccc2c1=O)Nc1ccc(Cl)cc1,·,·,·,·,·,-7,·,·
CCN1/C(=C\C(C)=O)Sc2ccc(OC)cc21,16,2,58*,-4,12,5,67*,2
CC[N+]1=CN(c2ccccc2)C(C)=CC1(C)C,24,-1,61*,-2,0,-4,28,·
C[C@H](NC(=O)c1ccco1)C(=O)NNC(=O)c1ccc(F)cc1,8,-4,30,-2,11,1,·,·
CCN1C(=NCC2CC2)N[C@@H](c2cccc(C(F)(F)F)c2)C(C(=O)OC)=C1C,8,-8,56*,15,26,14,67*,3
SMILES,A3G deaminase,APJ ag,APOBEC3A inh,CCR6 antag,APJ antag,CXCR6 block,APOBEC3A confirm,UDG ctr A3A
O=C(CN1C(=O)NC2(CCSC2)C1=O)NCc1ccccc1 (stereo unspecified),-9,-1,84*,3,-2,-2,-6,-2
COc1ccc(-c2noc(CSc3nc(-c4ccccc4)cc(=O)[nH]3)n2)cc1,14,-3,56*,-2,-3,-5,22,·
COc1ccc(C(O)c2ncc(-c3cccc(C(F)(F)F)c3)[nH]2)cc1 (stereo unspecified),·,·,·,·,·,-2,·,·
CCCC(=O)Nc1cc2c3c(c1)C(C)C(=O)N3CCC2 (stereo unspecified),-7,-8,1,-4,5,-6,·,·
Cc1ccc(OC(C)C(=O)Nc2ccc3c(c2)n(C)c(=O)n3C)c(C)c1 (stereo unspecified),19,-2,84*,0,6,0,29,·
CN(C[C@H](Cc1ccccc1)N(C[C@H](Cc1ccccc1)N(CCC(C)(C)C)N=O)N=O)N=O,-6,8,98*,9,-4,5,-3,-2
CCOC(=O)c1[nH]c2ccc(OC)cc2c1NC(=O)CCN1CCC(C)CC1,14,0,49*,3,21,·,22,·
O=C(OCc1cc(=O)n2c(n1)sc1ccccc12)c1ccc(O)cc1O,23,-1,62*,16,-13,-6,23*,0
COc1ccc(/C=N/NC(=O)C(C)Sc2ccccn2)cc1[N+](=O)[O-] (stereo unspecified),11,-2,49*,2,-9,0,65*,12
COc1cccc(C(=O)NC(=S)Nc2cccnc2)c1,-9,-5,-3,34,21,23,·,·
COc1ccc([C@H]2CC(=O)C[C@@H](CCn3cccn3)O2)cc1,·,·,·,·,·,-7,·,·
Cn1ccsc1=NC(=O)c1ccc(=O)[nH]c1,18,-8,59*,-5,8,-5,4,·
COc1ccc(Cl)cc1S(=O)(=O)N(C)CC(=O)NCc1ccc2c(c1)OCO2,-6,1,-3,1,16,-4,·,·
C[n+]1cnc(-c2ccccc2)cc1-c1ccccc1,29,0,45*,8,17,4,62*,0
CC(NC(=O)c1ccc(NC(=O)CC2SC(N3CCCC3)=NC2=O)cc1)c1ccccc1 (stereo unspecified),-1,-4,4,7,-6,-5,·,·
CCn1c(/C=C/N(C)c2ccccc2)[n+](CC)c2ccc(Cl)cc21,19,0,42*,6,18,4,64*,-2

# From PubChem BioAssay
